The target of experiment [1] is T1, Epidermal growth factor receptor (Homo sapiens, UniProt P00533). Kind of experiment: Inhibition of polyGAT phosphorylation.
Experiment [2] deals with NIH3T3. Kind of experiment: Inhibition of HER14 (human EGFR overexpressing NIH3T3) cell growth in the absence of EGF. In kind it is functional, Mus musculus. An outline of the steps: (§1)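 Serum-starved HER14 cells (NIH3T3 stably overexpressing EGF receptor) were given inhibitor at least 6-8 h before serum stimulation, with no EGF added. Inhibitor-containing medium was replaced every 24 h. Three parallel wells were used per concentration, and the IC50 for inhibition of serum-supported growth was determined.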

For experiment [3], the target named is Receptor tyrosine-protein kinase erbB-2 (Homo sapiens, UniProt P04626). Nature of the experiment: In vitro inhibition of ERBB2 receptor kinase autophosphorylation.
Receptor tyrosine-protein kinase erbB-2, sequence (P04626 whole entry): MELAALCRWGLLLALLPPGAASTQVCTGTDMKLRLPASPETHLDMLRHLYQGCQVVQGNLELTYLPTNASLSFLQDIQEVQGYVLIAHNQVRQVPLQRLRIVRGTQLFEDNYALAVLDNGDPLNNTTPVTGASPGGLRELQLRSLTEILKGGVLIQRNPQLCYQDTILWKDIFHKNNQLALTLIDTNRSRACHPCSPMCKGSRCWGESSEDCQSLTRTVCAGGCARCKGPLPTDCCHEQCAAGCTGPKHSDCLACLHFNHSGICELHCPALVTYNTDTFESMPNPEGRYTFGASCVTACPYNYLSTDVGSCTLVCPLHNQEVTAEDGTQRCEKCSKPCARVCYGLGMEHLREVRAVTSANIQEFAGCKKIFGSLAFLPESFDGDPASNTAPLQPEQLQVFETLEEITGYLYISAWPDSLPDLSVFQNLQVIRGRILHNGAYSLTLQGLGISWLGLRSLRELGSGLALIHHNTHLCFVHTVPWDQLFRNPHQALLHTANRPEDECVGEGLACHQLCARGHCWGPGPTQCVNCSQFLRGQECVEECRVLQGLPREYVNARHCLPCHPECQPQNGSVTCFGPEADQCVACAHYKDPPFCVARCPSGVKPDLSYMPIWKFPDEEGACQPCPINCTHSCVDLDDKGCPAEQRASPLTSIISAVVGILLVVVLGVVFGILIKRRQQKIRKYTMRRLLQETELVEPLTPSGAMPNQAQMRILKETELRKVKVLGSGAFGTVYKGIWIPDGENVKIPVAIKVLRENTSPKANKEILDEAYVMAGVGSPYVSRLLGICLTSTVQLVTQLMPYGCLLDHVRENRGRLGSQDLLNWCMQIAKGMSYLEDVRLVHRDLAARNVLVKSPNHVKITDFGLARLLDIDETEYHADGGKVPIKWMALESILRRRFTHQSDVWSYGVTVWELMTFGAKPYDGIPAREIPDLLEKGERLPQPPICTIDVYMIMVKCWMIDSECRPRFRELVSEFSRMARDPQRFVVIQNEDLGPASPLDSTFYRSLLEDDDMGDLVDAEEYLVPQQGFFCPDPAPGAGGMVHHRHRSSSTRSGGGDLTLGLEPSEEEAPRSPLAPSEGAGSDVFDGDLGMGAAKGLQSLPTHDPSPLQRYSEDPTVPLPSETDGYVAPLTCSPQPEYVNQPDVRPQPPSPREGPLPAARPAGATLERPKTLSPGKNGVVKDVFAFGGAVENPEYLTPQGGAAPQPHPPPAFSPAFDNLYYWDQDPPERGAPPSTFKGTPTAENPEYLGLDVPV
Experiment [4] deals with T1, Epidermal growth factor receptor. Nature of the experiment: In vitro inhibition of HER1 autophosphorylation.
The test system of experiment [5] is NIH3T3. Kind of experiment: (§2) Inhibition of HER14 serum dependent cell proliferation without EGF. In kind it is functional, Mus musculus. An outline of the steps:
as §1

Experiment [6] has as its system NIH3T3. The experiment is described as §2. To be noted: Mus musculus.
Experiment [7] has as its target T1, Epidermal growth factor receptor. Nature of the experiment: Inhibition of epidermal growth factor receptor autophosphorylation.
In experiment [8] the test system is NIH3T3. The experiment is described as §2. In kind it is functional, cell-based. Conditions: Mus musculus. In a few lines: as §1

T1 sequence (P00533 whole entry): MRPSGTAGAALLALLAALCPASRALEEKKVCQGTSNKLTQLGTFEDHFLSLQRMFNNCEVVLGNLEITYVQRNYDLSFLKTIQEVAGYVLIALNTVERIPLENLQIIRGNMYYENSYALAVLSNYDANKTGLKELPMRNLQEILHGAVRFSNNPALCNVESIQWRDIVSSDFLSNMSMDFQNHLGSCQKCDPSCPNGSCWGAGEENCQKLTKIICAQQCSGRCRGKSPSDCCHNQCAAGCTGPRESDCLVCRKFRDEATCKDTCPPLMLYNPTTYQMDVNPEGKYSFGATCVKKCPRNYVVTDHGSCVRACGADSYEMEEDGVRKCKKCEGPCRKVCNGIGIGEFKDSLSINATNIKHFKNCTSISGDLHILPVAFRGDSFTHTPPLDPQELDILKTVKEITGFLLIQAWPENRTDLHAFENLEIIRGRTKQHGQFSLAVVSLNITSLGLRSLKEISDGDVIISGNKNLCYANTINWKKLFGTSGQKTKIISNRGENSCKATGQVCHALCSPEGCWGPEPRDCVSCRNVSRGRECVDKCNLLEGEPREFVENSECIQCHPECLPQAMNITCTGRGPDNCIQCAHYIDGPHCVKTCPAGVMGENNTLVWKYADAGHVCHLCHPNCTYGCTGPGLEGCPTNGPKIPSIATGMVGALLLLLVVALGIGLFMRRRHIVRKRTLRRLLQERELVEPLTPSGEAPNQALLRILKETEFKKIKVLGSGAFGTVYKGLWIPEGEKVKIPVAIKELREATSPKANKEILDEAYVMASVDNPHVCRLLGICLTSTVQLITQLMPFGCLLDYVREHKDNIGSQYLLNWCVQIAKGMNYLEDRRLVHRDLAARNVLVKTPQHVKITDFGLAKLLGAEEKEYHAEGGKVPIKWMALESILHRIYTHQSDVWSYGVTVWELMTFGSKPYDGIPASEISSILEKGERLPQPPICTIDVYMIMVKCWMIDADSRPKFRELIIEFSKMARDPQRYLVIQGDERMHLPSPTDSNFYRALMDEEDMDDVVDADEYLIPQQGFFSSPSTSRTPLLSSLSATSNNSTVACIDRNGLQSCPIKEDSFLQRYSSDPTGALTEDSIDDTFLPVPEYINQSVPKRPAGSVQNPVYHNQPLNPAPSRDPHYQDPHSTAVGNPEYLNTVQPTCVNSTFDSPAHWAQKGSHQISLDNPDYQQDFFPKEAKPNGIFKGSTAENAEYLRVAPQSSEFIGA

In experiment [1], `CSc1ccc(C=C(C#N)C#N)cc1` gave an IC50 of more than 625 µM.
The compound `N#CC(C#N)=Cc1ccc(C#N)cc1` gave a half-maximal inhibitory concentration (IC50) in experiment [1] of 1400 µM.
The compound `CN1C(=O)C(=C(C#N)C#N)c2cc(O)ccc21` registered a concentration for half-maximal inhibition (IC50) in experiment [1] of 26 µM.
The same measure, in the same setting: for `N#CC(C#N)=Cc1ccco1` the value was more than 1250 µM.
Take `N#C/C(=C\c1ccc(O)c(O)c1)C(N)=O`: the 50% inhibitory concentration (IC50) turned out to be 60 µM with NIH3T3 [2], 6.4 µM in experiment [3] and 4.5 µM in experiment [4].
With `N#CC(C#N)=C1CCc2cc(O)c(O)cc21`, in experiment [1], the half-inhibitory concentration (IC50) is 0.5 µM. Also, the Inhibition in the experiment with NIH3T3 [5] was more than 150%.
`N#CC(C#N)=C1C(=O)Nc2cc(O)c(O)cc21` gave an IC50 in experiment [1] of 2.5 µM.
In the case of `N#C/C(=C\c1ccc(O)c(O)c1)C(=O)c1ccc([N+](=O)[O-])cc1`, the IC50 was <<20 uM in the experiment with NIH3T3 [2], 3 µM in experiment [3], 2.3 µM in experiment [1] and 11 µM in experiment [4].
With `CC(=O)Nc1ccc(C=C(C#N)C#N)cc1`, the 50% inhibitory concentration (IC50) in experiment [1] is more than 325 µM.
In the experiment on NIH3T3 [6], `N#CC(C#N)=Cc1ccc2[nH]ccc2c1` displayed an IC50 of 12 µM.
On to `N#C/C(=C\c1ccc(O)c(O)c1)C(=O)c1cccs1`, for which the values for the IC50 in experiment [3], in experiment [1] and in experiment [4] were 35 µM, 3.1 µM and 31 µM, respectively.
Regarding `N#CC(C#N)=Cc1ccc(S(=O)(=O)O)o1`, the half-inhibitory concentration (IC50) in experiment [1] was more than 250 µM.
With `N#C/C(=C\c1ccc(O)c(O)c1)C(=O)N1CCN(c2ccccc2)CC1`, the results for the IC50 in experiment [3], in experiment [1] and in experiment [4] were 49 µM, 4.3 µM and 55 µM, respectively.
Turning to `N#C/C(=C\c1ccc(O)c(O)c1)C(=O)NCCc1ccccc1`, the IC50 in experiment [3] is 23 µM; in experiment [1], 0.93 µM; in experiment [4], less than 0.625 µM.
The compound `COc1cc2c(cc1O)NC(=O)C2=C(C#N)C#N` gave an IC50 in experiment [1] of 60 µM.
As to `N#C/C(=C\c1ccc(O)c(O)c1)C(=O)Nc1ccccc1Cl`, the 50% inhibitory concentration (IC50) worked out at 12 µM with NIH3T3 [2], 57 µM in experiment [3], 1.1 µM in experiment [1] and 2.1 µM in experiment [4].
With `N#CC(C#N)=C1C(=O)Nc2ccc([N+](=O)[O-])cc21`, the midpoint of inhibition in experiment [1], the IC50, lay at 40 µM.
For `COc1ccc(CCNC(=O)/C(C#N)=C/c2ccc(O)c(O)c2)cc1OC`, it took 1.7 µM to reach half-maximal inhibition in experiment [1] (IC50).
The same measure, in the same setting: then `N#CC(C#N)=C1C(=O)Nc2ccc(O)cc21`, with 12.5 µM; and `N#CC(C#N)=Cc1ccc2c(c1)CCN2Cc1ccccc1`, with more than 2500 µM.
On the same count and under the same terms, then `COc1ccc(C=C(C#N)C#N)cc1F`, with 800 µM.
As to `CCOC(=O)C(Cc1ccccc1)NC(=O)/C(C#N)=C/c1ccc(O)c(O)c1` (centres undefined), the figures for the IC50 in experiment [3], in experiment [1] and in experiment [4] were more than 333 µM, 1.53 µM and 49 µM, respectively.
In turn, `N#CC(C#N)=C1CCc2c1ccc(O)c2O` returned an IC50 in experiment [1] of 7 µM.
As to `COc1ccc(NC(=O)/C(C#N)=C/c2ccc(O)c(O)c2)c(OC)c1`, the IC50 in experiment [3] is more than 166 µM.
For `N#C/C(=C\c1ccc(O)c(O)c1)C(=O)c1ccc(F)cc1`, the IC50 in experiment [3] was 13.6 µM; in experiment [7], 5.1 µM; in experiment [1], 0.56 µM; in the experiment on NIH3T3 [5], 80 µM.
Consider `N#C/C(=C\c1ccc(O)c(O)c1)C(=O)NCCCCc1ccccc1`, for which the IC50 is 10 µM in the experiment with NIH3T3 [2], more than 500 µM in experiment [3], 1.1 µM in experiment [1] and 5 µM in experiment [4].
Turning to `N#C/C(=C\c1ccc(O)c(O)c1)C(=O)Nc1ccccc1`, the IC50 in the experiment with NIH3T3 [2] was more than 50 µM; in experiment [3] it was 42 µM.
`N#C/C(=C\c1ccc(O)c(O)c1)C(=O)NC1CCCCC1`: the 50% inhibitory concentration (IC50) in the experiment on NIH3T3 [2] came to 50 µM; in experiment [3] it was 17 µM; in experiment [1] it was 1.6 µM; in experiment [4], 5.9 µM.
`N#CC(C#N)=Cc1cccnc1` yielded an IC50 in experiment [1] of 225 µM.
Turning to `Cc1ccc(C(=O)/C(C#N)=C/c2ccc(O)c(O)c2)cc1`, the half-inhibitory concentration (IC50) in the experiment on NIH3T3 [2] was found to be 100 µM; in experiment [3] it was 10 µM; in experiment [1] it was 0.88 µM; in experiment [4], 15 µM.
On the same counts, the results for `N#C/C(=C\c1ccc(O)c(O)c1)C(=O)N1CCc2ccccc21` are 100 µM, 4.9 µM, 2.1 µM and 12 µM.
For the compound `CC(NC(=O)/C(C#N)=C/c1ccc(O)c(O)c1)c1ccccc1` (stereo in doubt; 50), half-maximal inhibition in experiment [1] (IC50) was put at 0.86 µM.
On the same count and under the same terms, for `N#CC(C#N)=C1CCCc2c(O)cccc21` the value was 1200 µM.
For `N#C/C(=C\c1ccc(O)c(O)c1)C(=O)c1ccccc1`, the IC50 in the experiment with NIH3T3 [2] was 120 µM; in experiment [3] it was 18 µM; in experiment [1], 1.3 µM; in experiment [4], 14 µM.
For `Cc1cccc(C)c1NC(=O)/C(C#N)=C/c1ccc(O)c(O)c1`, the IC50 is more than 20 µM with NIH3T3 [2], 34 µM in experiment [3], 5.1 µM in experiment [1] and 10.3 µM in experiment [4].
Turning to `N#C/C(=C\c1ccc(O)c(O)c1)C(=O)c1ccccc1Cl`, the half-inhibitory concentration (IC50) in experiment [3] was determined as 12 µM; in experiment [1], 1.54 µM; in experiment [4] it was 6.6 µM.
For the compound `N#CC(C#N)=C(N)/C(C#N)=C/c1ccc2[nH]ccc2c1`, the IC50 was 820 µM in experiment [1], >>100 uM with NIH3T3 [5] and 7 µM with NIH3T3 [8].
Take `CC(NC(=O)/C(C#N)=C/c1ccc(O)c(O)c1)c1ccccc1` (stereo in doubt; 44): the IC50 came to 10 µM with NIH3T3 [2], 37 µM in experiment [3], 0.4 µM in experiment [1] and 2.5 µM in experiment [4].
As for `N#C/C(=C\c1ccc(O)c(O)c1)C(=O)NCCCc1ccccc1`, the IC50 in the experiment with NIH3T3 [2] was 25 µM; in experiment [3], 35 µM; in experiment [1], 0.7 µM; in experiment [4], 0.7 µM.
Regarding `N#C/C(=C\c1ccc(O)c(O)c1)C(=O)c1ccc(O)c(O)c1`, the IC50 is 18 µM in experiment [3], 0.37 µM in experiment [1], more than 50 µM with NIH3T3 [5] and 5 µM in experiment [4].
`N#C/C(=C\c1ccc(O)c(O)c1)C(=O)NCc1ccccc1`: the IC50 with NIH3T3 [2] amounted to 25 µM; in experiment [3] it was 13.5 µM.
`C[S+]([O-])c1ccc(C=C(C#N)C#N)cc1` (centres undefined) displayed an IC50 in experiment [1] of 1800 µM.
For the compound `Cc1cc(C)c(C(=O)/C(C#N)=C/c2ccc(O)c(O)c2)c(C)c1`, the half-inhibitory concentration (IC50) in experiment [3] came to 50 µM; in experiment [1], 10.7 µM; in experiment [4], 24 µM.
In experiment [1], `N#C/C(=C\c1ccc(O)c(O)c1)C(=O)N1CCCCC1` returned a half-maximal inhibitory concentration (IC50) of more than 1000 µM.

The term IC50 denotes the point on the concentration scale where inhibition reaches its midpoint. What is called Inhibition is the drop in the measured response relative to a control, in per cent.

These data come from ChEMBL document CHEMBL1125266, “Tyrphostins. 2. Heterocyclic and alpha-substituted benzylidenemalononitrile tyrphostins as potent inhibitors of EGF receptor and ErbB2/neu tyrosine kinases” (J Med Chem, 1991).
